The values below come from ChEMBL document CHEMBL1137744, “Parallel synthesis, molecular modelling and further structure-activity relationship studies of new acylthiocarbamates as potent non-nucleoside HIV-1 reverse transcriptase inhibitors” (Eur J Med Chem, 2009).

Structures are written as SMILES.

Data set [1] is described as follows: Selectivity index, ratio of CC50 for human MT4 cells to EC50 for HIV1 3B. To be noted: read-out: Ratio CC50/EC50. It is filed as toxicity, cell-based. The method, boiled down: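 Computed as CC50/EC50. Both come from MTT readings in MT-4 cells: CC50 is 50% viability loss in mock-infected cells, and EC50 is 50% protection from HIV-1-induced cytopathogenicity. Each is the mean of three experiments.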

Data set [2] relates to Human immunodeficiency virus 1. As to the kind of experiment: Antiviral activity against HIV1 3B infected in human MT4 cells assessed as inhibition of virus-induced cytopathogenicity by MTT assay. To be noted: Human immunodeficiency virus 1, 3B. It is filed as functional, organism-based. In short, it runs like this:
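MT-4 cells infected with HIV-1 and read by MTT viability. EC50 is the concentration giving 50% protection of cells from virus-induced cytopathogenicity. Values are means of three separate experiments, with variation among triplicate samples under 10%.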
(In general: Damage to the host cells serves as the signal in cytopathic effect assays.)

Data set [3] can be described thus: Cytotoxicity against human MT4 cells by MTT assay. It is filed as cell-based. The method, boiled down:
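Uninfected (mock-infected) MT-4 cells were exposed to compound and viability was read by MTT. CC50 is the concentration cutting viability by 50%. Values are means of three separate experiments, with triplicate samples varying by less than 10%.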
On the technique in general: Tetrazolium assays rely on reduction of a dye to a coloured formazan, in cell work by metabolically active cells.

Broadly, the EC50 is the concentration that produces a half-maximal response. By CC50 is commonly meant the concentration that lowers cell viability or growth by half. With `O=C1c2ccccc2C(=O)N1CCOC(=S)N(C(=O)c1cccc2ccccc12)c1ccc(Cl)cc1`, the selectivity ratio in data set [1] worked out at 200. Also, the EC50 in data set [2] amounted to 0.03 µM. The CC50 in data set [3] was determined as 6 µM.
The matching figures for `O=C1c2ccccc2C(=O)N1CCOC(=S)N(C(=O)c1c(Cl)cccc1Cl)c1ccc(Cl)cc1`: 3.6, 5.6 µM and 20 µM.
Turning to `O=C1c2ccccc2C(=O)N1CCOC(=S)N(C(=O)c1ccccc1)c1ccc(Cl)cc1`, in data set [2], the EC50 was found to be 0.1 µM.
For `Cc1ccc(N(C(=O)c2cccc(C)c2)C(=S)OCCN2C(=O)c3ccccc3C2=O)cc1`, the selectivity ratio in data set [1] is > 2500. The EC50 in data set [2] came to 0.04 µM. Besides, the CC50 in data set [3] is > 100 µM.
Taken in the same sequence, the figures for `Cc1ccc(N(C(=O)c2ccc(Cl)c(Cl)c2)C(=S)OCCN2C(=O)c3ccccc3C2=O)cc1` were 340, 0.05 µM and 17 µM.
Taken in the same sequence, the figures for `Cc1ccc(N(C(=O)c2cccc(Cl)c2Cl)C(=S)OCCN2C(=O)c3ccccc3C2=O)cc1` were 175, 0.2 µM and 35 µM.
The matching figures for `O=C1c2ccccc2C(=O)N1CCOC(=S)N(C(=O)c1cc([N+](=O)[O-])ccc1Cl)c1ccc(Cl)cc1`: 643, 0.07 µM and 45 µM.
For `O=C1c2ccccc2C(=O)N1CCOC(=S)N(C(=O)c1cccs1)c1ccc(Cl)cc1`, the concentration giving a half-maximal response (EC50) in data set [2] turned out to be 0.008 µM.
In the case of `O=C1c2ccccc2C(=O)N1CCOC(=S)N(C(=O)c1cc(F)cc(F)c1)c1ccc(Cl)cc1`, the selectivity ratio in data set [1] amounted to 8430. Moreover, in data set [2], the EC50 was found to be 0.007 µM. For the same compound, the 50% cytotoxic concentration (CC50) in data set [3] is 59 µM.
Consider `O=C1c2ccccc2C(=O)N1CCOC(=S)N(C(=O)c1ccco1)c1ccc(Cl)cc1Cl`, for which, in data set [1], the selectivity ratio was > 38. Besides, the half-maximal effective concentration (EC50) in data set [2] came out at 2.6 µM. Also, in data set [3], the CC50 is > 100 µM.
As to `O=C1c2ccccc2C(=O)N1CCOC(=S)N(C(=O)c1ccco1)c1cc(Cl)cc(Cl)c1`, in data set [2], the EC50 is > 100 µM. In data set [3], the 50% cytotoxic concentration (CC50) was > 100 µM.
Take `Cc1ccccc1C(=O)N(C(=S)OCCN1C(=O)c2ccccc2C1=O)c1ccc(Cl)cc1`: the selectivity ratio in data set [1] was 525. Besides, in data set [2], the EC50 was 0.04 µM. For the same compound, the midpoint of cytotoxicity in data set [3], the CC50, lay at 21 µM.
The matching figures for `Cc1ccc(N(C(=O)c2ccc(F)cc2F)C(=S)OCCN2C(=O)c3ccccc3C2=O)cc1`: 667, 0.03 µM and 20 µM.
`O=C1c2ccccc2C(=O)N1CCCOC(=S)N(C(=O)c1cccc([N+](=O)[O-])c1)c1ccc(Cl)cc1`: in data set [1], the selectivity ratio came to 1.8. Further, in data set [2], the EC50 amounted to 29 µM. Also, half-maximal cytotoxicity in data set [3] (CC50) was put at 53 µM.
For `O=C1c2ccccc2C(=O)N1CCOC(=S)N(C(=O)c1cccnc1Cl)c1ccc(Cl)cc1`, in data set [2], the EC50 turned out to be 0.005 µM.
Take `Cc1ccc(N(C(=O)c2cccc([N+](=O)[O-])c2)C(=S)OCCN2C(=O)c3ccccc3C2=O)cc1`: in data set [1], the selectivity ratio turned out to be 5000. The EC50 in data set [2] was 0.02 µM. The same compound gave a CC50 in data set [3] of 100 µM.
On to `O=C1c2ccccc2C(=O)N1CCOC(=S)N(C(=O)c1ccc(Cl)c(Cl)c1)c1ccccc1`, for which the selectivity ratio in data set [1] came out at 104. In addition, the EC50 in data set [2] was 0.5 µM. In data set [3], this compound came in with a half-maximal cytotoxic concentration (CC50) of 52 µM.
As for `Cc1ccc2c(c1)C(=O)N(CCOC(=S)N(C(=O)c1cccc([N+](=O)[O-])c1)c1ccc(Cl)cc1)C2=O`, the selectivity ratio in data set [1] is > 2000. Moreover, the EC50 in data set [2] was found to be 0.05 µM. In addition, the CC50 in data set [3] was > 100 µM.
The matching figures for `O=C1c2ccccc2C(=O)N1CCOC(=S)N(C(=O)c1cccc([N+](=O)[O-])c1)c1ccc(Cl)cc1`: 12000, 0.0015 µM and 18 µM.
Taken in the same sequence, the figures for `Cc1ccc(N(C(=O)c2c(Cl)cccc2Cl)C(=S)OCCN2C(=O)c3ccccc3C2=O)cc1` were 2.4, 9 µM and 22 µM.
As for `O=C1c2ccccc2C(=O)N1COC(=S)N(C(=O)c1cccc([N+](=O)[O-])c1)c1ccc(Cl)cc1`, the EC50 in data set [2] is > 100 µM. In data set [3], the CC50 was > 100 µM.
For `CC(CN1C(=O)c2ccccc2C1=O)OC(=S)N(C(=O)c1cccc([N+](=O)[O-])c1)c1ccc(Cl)cc1` (racemic), in data set [1], the selectivity ratio was determined as 44.3. The EC50 in data set [2] was 0.7 µM. The compound further registered a CC50 in data set [3] of 31 µM.
For `Cc1ccc(C(=O)N(C(=S)OCCN2C(=O)c3ccccc3C2=O)c2ccc(C)cc2)cc1`, the selectivity ratio in data set [1] was found to be 4150. For the same compound, in data set [2], the EC50 came out at 0.02 µM. The CC50 in data set [3] came out at 83 µM.
Turning to `O=C1c2ccccc2C(=O)N1CCOC(=S)N(C(=O)c1ccc(Cl)cc1Cl)c1ccc(Cl)cc1`, the selectivity ratio in data set [1] stood at 600. In data set [2], the EC50 was found to be 0.03 µM. The same compound showed a CC50 in data set [3] of 18 µM.
Taken in the same sequence, the figures for `Cc1ccc(N(C(=O)c2ccc(Cl)cc2Cl)C(=S)OCCN2C(=O)c3ccccc3C2=O)cc1` were 163, 0.3 µM and 49 µM.
The matching figures for `Cc1ccc(N(C(=O)c2ccc(Br)c(C)c2)C(=S)OCCN2C(=O)c3ccccc3C2=O)cc1`: > 2000, 0.05 µM and > 100 µM.
Turning to `O=C1c2ccccc2C(=O)N1CCOC(=S)N(C(=O)c1cccc([N+](=O)[O-])c1)c1c(Cl)cc(Cl)cc1Cl`, the EC50 in data set [2] was > 20 µM. This compound also gave a CC50 in data set [3] of 20 µM.
Turning to `O=C1c2ccccc2C(=O)N1CCOC(=S)N(C(=O)c1ccc(Br)cc1)c1ccc(Br)cc1`, the selectivity ratio in data set [1] turned out to be 2090. Besides, the EC50 in data set [2] was 0.035 µM. Half-maximal cytotoxicity in data set [3] (CC50) was put at 73 µM.
As for `Cc1ccc(N(C(=O)c2cc(F)ccc2F)C(=S)OCCN2C(=O)c3ccccc3C2=O)cc1`, in data set [1], the selectivity ratio came out at 1550. In addition, the EC50 in data set [2] came out at 0.04 µM. The compound also registered a CC50 in data set [3] of 62 µM.
The matching figures for `COc1cccc(OC)c1C(=O)N(C(=S)OCCN1C(=O)c2ccccc2C1=O)c1ccc(Cl)cc1`: 172, 0.4 µM and 69 µM.
The matching figures for `Cc1ccc(N(C(=O)c2ccc(Cl)c([N+](=O)[O-])c2)C(=S)OCCN2C(=O)c3ccccc3C2=O)cc1`: 783, 0.06 µM and 47 µM.
The matching figures for `Cc1ccc(N(C(=O)c2ccccc2C)C(=S)OCCN2C(=O)c3ccccc3C2=O)cc1`: > 500, 0.2 µM and > 100 µM.
Regarding `O=C1c2ccccc2C(=O)N1CCOC(=S)N(C(=O)c1ccco1)c1cccc(Cl)c1Cl`, the EC50 in data set [2] was > 100 µM. The compound also registered a CC50 in data set [3] of 100 µM.
Take `O=C1c2ccccc2C(=O)N1CCOC(=S)N(C(=O)c1ccc(Cl)nc1)c1ccc(Cl)cc1`: the EC50 in data set [2] was 0.006 µM.
For the compound `Cc1ccc(N(C(=O)c2ccccc2[N+](=O)[O-])C(=S)OCCN2C(=O)c3ccccc3C2=O)cc1`, in data set [1], the selectivity ratio was 250. In addition, in data set [2], the EC50 was found to be 0.4 µM. Also, in data set [3], it took 100 µM to reach half-maximal cytotoxicity (CC50).
The matching figures for `Cc1ccc(N(C(=O)c2ccc([N+](=O)[O-])cc2)C(=S)OCCN2C(=O)c3ccccc3C2=O)cc1`: 1930, 0.03 µM and 58 µM.
`O=C1c2ccccc2C(=O)N1CCOC(=S)N(C(=O)c1ccccc1)c1ccccc1`: in data set [2], the EC50 was 0.4 µM.
On to `O=C1c2ccccc2C(=O)N1CCOC(=S)N(C(=O)c1ccc(Cl)c([N+](=O)[O-])c1)c1ccccc1`, for which, in data set [1], the selectivity ratio worked out at 146. In addition, in data set [2], the EC50 came to 0.35 µM. This compound also came in with a CC50 in data set [3] of 51 µM.
On to `Cc1ccc(N(C(=O)c2ccc([N+](=O)[O-])cc2Cl)C(=S)OCCN2C(=O)c3ccccc3C2=O)cc1`, for which the selectivity ratio in data set [1] worked out at 189. Also, the EC50 in data set [2] worked out at 0.09 µM. For the same compound, it took 17 µM to reach half-maximal cytotoxicity in data set [3] (CC50).
Regarding `O=C1c2ccccc2C(=O)N1CCOC(=S)N(C(=O)c1ccco1)c1ccc(Cl)cc1`, the EC50 in data set [2] amounted to 0.007 µM.
As for `O=C1c2ccccc2C(=O)N1CCOC(=S)N(C(=O)c1cccc([N+](=O)[O-])c1)c1c(Cl)cccc1Cl`, the selectivity ratio in data set [1] came out at 3.4. For the same compound, in data set [2], the EC50 stood at 17 µM. The midpoint of cytotoxicity in data set [3], the CC50, lay at 58 µM.
Taken in the same sequence, the figures for `O=C1c2ccccc2C(=O)N1CCOC(=S)N(C(=O)c1ccc(C(F)(F)F)cc1)c1ccc(Cl)cc1` were 2000, 0.005 µM and 10 µM.
The matching figures for `O=C1c2ccccc2C(=O)N1CCOC(=S)N(C(=O)c1ccc([N+](=O)[O-])cc1Cl)c1ccc(Cl)cc1`: 2380, 0.008 µM and 19 µM.
On to `Cc1ccc2c(c1)C(=O)N(CCOC(=S)N(C(=O)c1cccs1)c1ccc(Cl)cc1)C2=O`, for which the selectivity ratio in data set [1] is > 5000. In addition, the EC50 in data set [2] amounted to 0.02 µM. Further, the CC50 in data set [3] was > 100 µM.
Consider `O=C1c2ccccc2C(=O)N1CCOC(=S)N(C(=O)c1ccc(Cl)cc1)c1ccc(Cl)cc1`, for which the EC50 in data set [2] stood at 0.025 µM.
Turning to `O=C1c2ccccc2C(=O)N1CCOC(=S)N(C(=O)c1ccc(Cl)c(Cl)c1)c1ccc(Cl)cc1`, in data set [1], the selectivity ratio stood at 3890. Further, in data set [2], the EC50 was 0.009 µM. Besides, the CC50 in data set [3] stood at 35 µM.
With `O=C1c2ccccc2C(=O)N1CCOC(=S)N(C(=O)c1ccccc1[N+](=O)[O-])c1ccc(Cl)cc1`, the selectivity ratio in data set [1] stood at 300. Besides, the EC50 in data set [2] stood at 0.07 µM. The compound also yielded a half-maximal cytotoxic concentration (CC50) in data set [3] of 21 µM.
The matching figures for `CCCCCOc1ccc(C(=O)N(C(=S)OCCN2C(=O)c3ccccc3C2=O)c2ccc(F)cc2)cc1`: > 11.8, 8.5 µM and > 100 µM.
As for `Cc1ccc(N(C(=O)c2c(F)cccc2F)C(=S)OCCN2C(=O)c3ccccc3C2=O)cc1`, in data set [1], the selectivity ratio was found to be 65. Further, in data set [2], the concentration for a half-maximal effect (EC50) came to 1 µM. Also, it took 65 µM to reach half-maximal cytotoxicity in data set [3] (CC50).
